Results published in ChEMBL document CHEMBL2062460, “Disubstituted thiourea derivatives and their activity on CNS: synthesis and biological evaluation” (Eur J Med Chem, 2012).
In brackets after ≈: the same amount, converted by molar mass. Activity calls are given as the source filed them. No cut-off for these calls is given here.

Key:
[1] = system: Bacillus subtilis; assay: Antibacterial activity against Bacillus subtilis ATCC 6633 at 400 ug/disc after 18 hrs by disc diffusion method; format: functional; conditions: ATCC 6633, 18 h, read-out: DIZ
How it was run: (§1)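 Disc diffusion per CLSI on Mueller–Hinton II agar; 9 mm paper discs loaded from methanol or DMSO solutions to 400 µg per disc, dried; growth inhibition zone diameter read after 18 h at 35 °C.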

[2] = system: Staphylococcus epidermidis; assay: Antibacterial activity against Staphylococcus epidermidis ATCC 12228 at 400 ug/disc after 18 hrs by disc diffusion method; format: functional; conditions: ATCC 12228, 18 h, read-out: DIZ; how it was run: as §1
[3] = system: Enterococcus hirae; assay: Antibacterial activity against Enterococcus hirae ATCC 10541 at 400 ug/disc after 18 hrs by disc diffusion method; format: functional; conditions: ATCC 10541, 18 h, read-out: DIZ; how it was run: as §1
[4] = system: Staphylococcus aureus; assay: Antibacterial activity against Staphylococcus aureus NCTC 4163 at 400 ug/disc after 18 hrs by disc diffusion method; format: functional; conditions: NCTC 4163, 18 h, read-out: DIZ; how it was run: as §1
[5] = system: Staphylococcus aureus; assay: Antibacterial activity against Staphylococcus aureus ATCC 6538 at 400 ug/disc after 18 hrs by disc diffusion method; format: functional; conditions: ATCC 6538, 18 h, read-out: DIZ; how it was run: as §1
[6] = system: Staphylococcus aureus; assay: Antibacterial activity against Staphylococcus aureus ATCC 29213 at 400 ug/disc after 18 hrs by disc diffusion method; format: functional; conditions: ATCC 29213, 18 h, read-out: DIZ; how it was run: as §1
[7] = system: Proteus vulgaris; assay: Antibacterial activity against Proteus vulgaris NCTC 4635 at 400 ug/disc after 18 hrs by disc diffusion method; format: functional, organism-based; how it was run: as §1
[8] = system: Pseudomonas aeruginosa; assay: Antibacterial activity against Pseudomonas aeruginosa ATCC 15442 at 400 ug/disc after 18 hrs by disc diffusion method; format: functional, organism-based; how it was run: as §1
[9] = system: Pseudomonas aeruginosa; assay: Antibacterial activity against Pseudomonas aeruginosa NCTC 6749 at 400 ug/disc after 18 hrs by disc diffusion method; format: functional, organism-based; how it was run: as §1
[10] = system: Bordetella bronchiseptica; assay: Antibacterial activity against Bordetella bronchiseptica ATCC 4617 at 400 ug/disc after 18 hrs by disc diffusion method; format: functional, organism-based; how it was run: as §1
[11] = system: Candida albicans; assay: Antifungal activity against Candida albicans ATCC 10231 at 400 ug/disc after 18 hrs by disc diffusion method; format: functional, organism-based
How it was run: (§2)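 Yeasts tested by disc diffusion (CLSI) on RPMI agar with 2% glucose; 9 mm paper discs bearing 400 µg compound from methanol or DMSO solution; inhibition zone diameter read after 18 h at 35 °C.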

[12] = system: Candida albicans; assay: Antifungal activity against Candida albicans ATCC 90028 at 400 ug/disc after 18 hrs by disc diffusion method; format: functional, organism-based; how it was run: as §2
[13] = system: Staphylococcus aureus; assay: Antibacterial activity against Staphylococcus aureus ATCC 25923 after 18 hrs by twofold serial agar dilution technique; format: functional; conditions: ATCC 25923, 18 h
How it was run: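 Twofold serial agar dilution on Mueller–Hinton II agar, following CLSI guidelines. Compounds were dissolved in methanol or DMSO and tested at final agar concentrations of 3.125–400 µg/mL. Final inoculum was 10^4 CFU/mL.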

[14] = system: Bacillus subtilis; assay: Antibacterial activity against Bacillus subtilis ATCC 6633 after 18 hrs by twofold serial agar dilution technique; format: functional; conditions: ATCC 6633, 18 h
[15] = system: Enterococcus hirae; assay: Antibacterial activity against Enterococcus hirae ATCC 10541 after 18 hrs by twofold serial agar dilution technique; format: functional; conditions: ATCC 10541, 18 h
[16] = system: Micrococcus luteus; assay: Antibacterial activity against Micrococcus luteus ATCC 9341 after 18 hrs by twofold serial agar dilution technique; format: functional; conditions: ATCC 9341, 18 h
[17] = system: Micrococcus luteus; assay: Antibacterial activity against Micrococcus luteus ATCC 10240 after 18 hrs by twofold serial agar dilution technique; format: functional; conditions: ATCC 10240, 18 h
[18] = system: Staphylococcus aureus; assay: Antibacterial activity against methicillin-susceptible Staphylococcus aureus clinical isolate 261/08 after 18 hrs by twofold serial agar dilution technique; format: functional; conditions: clinical isolate 261/08, 18 h
How it was run: (§3)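 Clinical isolates came from patients in Warsaw Medical University Hospitals and were classed as methicillin-susceptible or -resistant. MIC was determined by twofold serial agar dilution on Mueller–Hinton II agar (CLSI), 3.125–400 µg/mL in agar, with compounds in methanol or DMSO. Inoculum was 10^4 CFU/mL and plates were read after 18 h at 35 °C.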

[19] = system: Staphylococcus aureus; assay: Antibacterial activity against methicillin-susceptible Staphylococcus aureus clinical isolate 267/08 after 18 hrs by twofold serial agar dilution technique; format: functional; conditions: clinical isolate 267/08, 18 h; how it was run: as §3
[20] = system: Staphylococcus aureus; assay: Antibacterial activity against methicillin-susceptible Staphylococcus aureus clinical isolate 268/08 after 18 hrs by twofold serial agar dilution technique; format: functional; conditions: clinical isolate 268/08, 18 h; how it was run: as §3
[21] = system: Staphylococcus aureus; assay: Antibacterial activity against methicillin-susceptible Staphylococcus aureus clinical isolate 269/08 after 18 hrs by twofold serial agar dilution technique; format: functional; conditions: clinical isolate 269/08, 18 h; how it was run: as §3
[22] = system: Staphylococcus aureus; assay: Antibacterial activity against methicillin-susceptible Staphylococcus aureus clinical isolate 367/09 after 18 hrs by twofold serial agar dilution technique; format: functional; conditions: clinical isolate 367/09, 18 h; how it was run: as §3
[23] = system: Staphylococcus aureus; assay: Antibacterial activity against methicillin-susceptible Staphylococcus aureus clinical isolate 369/09 after 18 hrs by twofold serial agar dilution technique; format: functional; conditions: clinical isolate 369/09, 18 h; how it was run: as §3
[24] = system: Staphylococcus aureus; assay: Antibacterial activity against methicillin-resistant Staphylococcus aureus clinical isolate 275/08 after 18 hrs by twofold serial agar dilution technique; format: functional; conditions: clinical isolate 275/08, 18 h; how it was run: as §3
[25] = system: Staphylococcus aureus; assay: Antibacterial activity against methicillin-resistant Staphylococcus aureus clinical isolate 277/08 after 18 hrs by twofold serial agar dilution technique; format: functional; conditions: clinical isolate 277/08, 18 h; how it was run: as §3
[26] = system: Staphylococcus aureus; assay: Antibacterial activity against methicillin-resistant Staphylococcus aureus clinical isolate 307/08 after 18 hrs by twofold serial agar dilution technique; format: functional; conditions: clinical isolate 307/08, 18 h; how it was run: as §3
[27] = system: Staphylococcus aureus; assay: Antibacterial activity against methicillin-resistant Staphylococcus aureus clinical isolate 376/09 after 18 hrs by twofold serial agar dilution technique; format: functional; conditions: clinical isolate 376/09, 18 h; how it was run: as §3
[28] = system: Staphylococcus epidermidis; assay: Antibacterial activity against methicillin-resistant Staphylococcus epidermidis clinical isolate 311/08 after 18 hrs by twofold serial agar dilution technique; format: functional; conditions: clinical isolate 311/08, 18 h; how it was run: as §3
[29] = system: Staphylococcus epidermidis; assay: Antibacterial activity against methicillin-resistant Staphylococcus epidermidis clinical isolate 315/08 after 18 hrs by twofold serial agar dilution technique; format: functional; conditions: clinical isolate 315/08, 18 h; how it was run: as §3
[30] = system: Staphylococcus epidermidis; assay: Antibacterial activity against methicillin-resistant Staphylococcus epidermidis clinical isolate 316/08 after 18 hrs by twofold serial agar dilution technique; format: functional; conditions: clinical isolate 316/08, 18 h; how it was run: as §3
[31] = system: Staphylococcus epidermidis; assay: Antibacterial activity against methicillin-resistant Staphylococcus epidermidis clinical isolate 317/08 after 18 hrs by twofold serial agar dilution technique; format: functional; conditions: clinical isolate 317/08, 18 h; how it was run: as §3
[32] = system: Staphylococcus epidermidis; assay: Antibacterial activity against methicillin-resistant Staphylococcus epidermidis clinical isolate 340/09 after 18 hrs by twofold serial agar dilution technique; format: functional; conditions: clinical isolate 340/09, 18 h; how it was run: as §3
[33] = system: Staphylococcus epidermidis; assay: Antibacterial activity against methicillin-resistant Staphylococcus epidermidis clinical isolate 342/09 after 18 hrs by twofold serial agar dilution technique; format: functional; conditions: clinical isolate 342/09, 18 h; how it was run: as §3
[34] = system: Staphylococcus epidermidis; assay: Antibacterial activity against methicillin-resistant Staphylococcus epidermidis clinical isolate 343/09 after 18 hrs by twofold serial agar dilution technique; format: functional; conditions: clinical isolate 343/09, 18 h; how it was run: as §3
[35] = system: Staphylococcus epidermidis; assay: Antibacterial activity against methicillin-resistant Staphylococcus epidermidis clinical isolate 377/09 after 18 hrs by twofold serial agar dilution technique; format: functional; conditions: clinical isolate 377/09, 18 h; how it was run: as §3
[36] = system: Human immunodeficiency virus 1; assay: Antiviral activity against HIV1 infected in human MT4 cells assessed as virus-induced cytopathogenicity after 4 days by MTT assay; format: functional, organism-based; conditions: Human immunodeficiency virus 1, MT4, 96 h

With `S=C(Nc1nc[nH]n1)Nc1ccccc1Br` the zone of inhibition at 400 µg/disc [1] was 17 mm, the zone of inhibition at 400 µg/disc [2] was 12 mm and the zone of inhibition at 400 µg/disc [3] was 13 mm. For the same molecule, the zone of inhibition at 400 µg/disc [4] was 11 mm, the zone of inhibition at 400 µg/disc [5] was 12 mm and the zone of inhibition at 400 µg/disc [6] was 12 mm. For the same molecule, the “diameter of the inhibition zone (DIZ)” value [7] was “inactive”, the “diameter of the inhibition zone (DIZ)” value [8] was “inactive” and the “diameter of the inhibition zone (DIZ)” value [9] was “inactive”. The “diameter of the inhibition zone (DIZ)” value [10] was “inactive”, the “diameter of the inhibition zone (DIZ)” value [11] was “inactive” and the “diameter of the inhibition zone (DIZ)” value [12] was “inactive”. The MIC [13] was 50 µg/mL (≈ 168 µM), the MIC [14] was 12.5 µg/mL (≈ 41.9 µM) and the MIC [15] was 400 µg/mL (≈ 1340 µM). For the same molecule, the MIC [16] was 6.25 µg/mL (≈ 21 µM), the MIC [17] was 6.25 µg/mL (≈ 21 µM) and the MIC [18] was 50 µg/mL (≈ 168 µM). For the same molecule, the MIC [19] was 50 µg/mL (≈ 168 µM), the MIC [20] was 50 µg/mL (≈ 168 µM) and the MIC [21] was 50 µg/mL (≈ 168 µM). It also gave an MIC [22] of 50 µg/mL (≈ 168 µM), an MIC [23] of 50 µg/mL (≈ 168 µM) and an MIC [24] of 100 µg/mL (≈ 335 µM). The MIC [25] was 50 µg/mL (≈ 168 µM), the MIC [26] was 50 µg/mL (≈ 168 µM) and the MIC [27] was 50 µg/mL (≈ 168 µM). The MIC [28] was 100 µg/mL (≈ 335 µM), the MIC [29] was 100 µg/mL (≈ 335 µM) and the MIC [30] was 100 µg/mL (≈ 335 µM). It also gave an MIC [31] of 100 µg/mL (≈ 335 µM), an MIC [32] of 50 µg/mL (≈ 168 µM) and an MIC [33] of 50 µg/mL (≈ 168 µM). The MIC [34] was 50 µg/mL (≈ 168 µM), the MIC [35] was 50 µg/mL (≈ 168 µM) and the EC50 [36] was > 100 µM.
